The list is not random: actives were taken first. Their share in the collection is about 4.6%.
OX1R antag-1: human HCRTR1 antagonism. AID 434989. O43613. inhibition, % at 5 µM. 330,000 compounds, 0.43% hits. CHO/OX1R cells, Fluo-8 calcium fluorescence, orexin A;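 active = inhibition above its plate's threshold, mean inhibition of all tested compounds on the plate plus 3 SD, cut at about 37% in these data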;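 note: 0% = orexin A challenge wells and 100% = SB-334867-A antagonist wells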
CHO parental Ca: counter-screen: ATP calcium response change in parental CHO cells; parental CHO-K1, ATP-induced calcium, Fluo-8 fluorescence; inhibition, % at 5.6 µM; 330,000 compounds, 0.63% hits;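 active = inhibition above that plate's mean sample inhibition plus 3 SD, cut at about 26% in these data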;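 note: 0% = ATP-challenged DMSO wells and 100% = DMSO wells without ATP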
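material = parental CHO cells | also added = ATP as calcium-mobilizing challenge | dosing = single point at 5.6 µM | detection = intracellular calcium via Fluo-8 no-wash fluorescent dye | read-out = % inhibition | benchmarks = low control ATP plus DMSO, high control DMSO only | repeats = one well per compound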
TAAR1 ag: human TAAR1 agonism; AID 624467; 360,000 compounds, 0.99% hits; activation, % at 3 µM; Q96RJ0; CHO RD-HGA16 TAAR1, Fluo-8 calcium fluorescence; vehicle wells 0%, saturating PEA agonist 100%;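 active = activation above the mean activation of all test compounds in the run plus 3 SD, cut at about 38% in these data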
Target sequence (Q96RJ0 whole entry, looked up): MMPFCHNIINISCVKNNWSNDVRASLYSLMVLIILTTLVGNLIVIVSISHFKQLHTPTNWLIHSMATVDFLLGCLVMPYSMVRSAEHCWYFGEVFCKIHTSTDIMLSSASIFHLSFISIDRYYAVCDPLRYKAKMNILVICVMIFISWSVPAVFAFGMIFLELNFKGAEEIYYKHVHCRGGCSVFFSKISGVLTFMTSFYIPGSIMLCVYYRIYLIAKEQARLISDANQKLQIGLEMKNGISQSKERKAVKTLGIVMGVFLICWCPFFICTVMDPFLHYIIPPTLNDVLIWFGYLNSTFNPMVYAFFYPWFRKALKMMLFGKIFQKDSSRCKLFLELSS
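Repeats: no replicates (n 1) | Material: CHO-derived RD-HGA16 cells with stable Gα16 and human TAAR1 | Technique: Kinetic Fluo-8 calcium fluorescence | Schedule: 17-24 h seeding, 75 min 37 °C dye, 30 min RT | Evaluation: % activation from peak over basal fluorescence ratio, DMSO-to-PEA scaled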
TAAR1 antag: antagonists of human TAAR1; Q96RJ0; CHO RD-HGA16 TAAR1, Fluo-8 calcium fluorescence, antagonist; inhibition, % at 3 µM; 360,000 compounds, 1.5% hits;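 active = inhibition above a per-plate cutoff, the mean inhibition of test compounds on that plate plus 3 SD, cut at about 49% in these data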;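 note: 0% = DMSO plus EC80 beta-PEA response and 100% = DMSO alone without agonist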
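Assay system: CHO-derived RD-HGA16 cells stably expressing human TAAR1 plus Gα16. Timing: 140 s kinetic read after compound, 140 s after agonist. Technique: kinetic Fluo-8 calcium fluorescence measurement. Measure: % inhibition of agonist calcium response.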
GPR7 antagonist: antagonists of human GPR7 (neuropeptides B/W receptor 1) | P48145 | inhibition, % at 4.4 µM | 290,000 compounds, 1.1% hits | GPR7-expressing cells, fluorescence antagonist assay | AID 1861; in the data active = inhibition above about 16%, passing the limit was not always enough;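 note: cells stimulated with the agonist NPW; 0% = agonist with vehicle and 100% = vehicle without agonist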
OX1R antag-2: antagonists of human orexin 1 receptor (OX1R); OX1R-expressing cells, FRET antagonist read-out; 330,000 compounds, 1.8% hits; inhibition, % at 6.6 µM; O43613; in the data active = inhibition mostly above about 38%, no sharp cut-off; inactive = mostly below about 40%;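 note: 0% = agonist challenge alone and 100% = reference antagonist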
Starred values were filed as active, the others as inactive; x = no result shown.

SMILES	OX1R antag-1	CHO parental Ca	TAAR1 ag	TAAR1 antag	GPR7 antagonist	OX1R antag-2
Fc1ccc(COc2ccccc2CNCc2ccncc2)cc1	-20	1	4	-13	-6	1
CCOCCCNc1nc(C(F)(F)F)nc2c1nnn2Cc1ccccc1Cl	-37	-25	-1	5	-25	5
CCOC(=O)C1CCCN(C(=O)c2cnn3c(C(F)F)cc(-c4ccc(C)cc4)nc23)C1 (stereo unspecified)	-51	-44	12	-12	19*	5
CSc1cccc(NS(=O)(=O)c2ccc3c(c2)CCN3C(C)=O)c1	47	64*	12	30	33	22
CS(=O)(=O)C1=NSC2=NC(=O)/C(=C\c3cccn3-c3ccccc3Cl)C(=N)N21	-24	-14	5	21	-16	64*
Clc1ccc(CON/C=N/c2ncnc3sccc23)c(Cl)c1	-9	23	6	24	-13	45*
Nc1c(Cl)ncnc1N/N=C/c1ccc2ccccc2n1	35	34	4	3	-5	75*
CS(=O)(=O)c1ccc2nc(NC(=O)c3cccc(NS(=O)(=O)c4ccc(F)c(F)c4)c3)sc2c1	3	-4	6	52*	9	35
CCCCOc1ccccc1C1CC(=O)NC2=C1C(=O)CCC2 (stereo unspecified)	-1	-32	24	14	20*	8
O=C(COC(=O)c1ccc(Br)o1)Nc1ccc(Br)cc1	-2	3	40*	9	x	-3
COc1ccc(C2SCCN2S(=O)(=O)c2ccc(F)cc2)cc1OC (stereo unspecified)	-9	-16	5	6	-16	37*
NS(=O)(=O)c1ccc(CCNC(=O)c2cccc(S(=O)(=O)N3CCCC3)c2)cc1	-17	-11	7	-7	x	4
CC(C)c1ccc(N(C(=O)c2snc(C(N)=O)c2N)C(C(=O)NCC2CCCO2)c2ccc(N(C)C)cc2)cc1 (stereo unspecified)	x	x	24	55*	-30	x
C/C(=N\NC(=O)c1ccccc1F)c1cccc(NC(=O)c2ccccc2)c1	-22	-12	1	2	-8	10
CCOC(=O)C1CCN(C(=O)COc2cc(C)c(Br)cc2C)CC1	50*	54*	6	27	9	54
COc1cccc2c1C(=O)c1c(O)c3c(c(O)c1C2=O)C[C@@](O)(C(=O)CO)C[C@@H]3OC1CC(N)C(O)C(C)O1 (stereo partly specified)	x	x	14	26	x	x
CCOC(=O)CCCNc1ccc([N+](=O)[O-])cc1[N+](=O)[O-]	-6	5	0	-8	-2	71*
CC(=O)Nc1cccc(NC(=O)c2oc3ccccc3c2C)c1	11	-8	19	24	-11	62*
COc1ccc2nc(NC(=O)CSc3cn[nH]n3)sc2c1	1	-2	0	11	10	8
Cc1cc(C)n(CCCNCC(O)c2ccccc2)n1 (stereo unspecified)	-21	-15	2	-11	-4	5
Cc1cc(/C=N\NC(=O)COc2cccc3cccnc23)c(C)n1-c1ccccc1	-32	-20	5	10	1	20
Cc1ccc(N=C2NC(=O)/C(=C\c3cccs3)S2)cc1C	-22	-28	-1	24	7	57*
CCC(OCC(O)CN1CCN(CCN2C(=O)c3cccc4cccc(c34)C2=O)CC1)c1ccccc1 (stereo unspecified)	-36	-31	8	2	-5	24
CCC1=NN(C(=O)c2ccc(Cl)cc2)C(O)(c2ccc(C)cc2)C1 (stereo unspecified)	x	x	0	4	-8	x
CCOC(=O)/C=c1\s/c(=C(\C#N)C(N)=O)n(-c2ccccc2)c1=O	-12	-9	0	2	1	57*
SMILES	OX1R antag-1	CHO parental Ca	TAAR1 ag	TAAR1 antag	GPR7 antagonist	OX1R antag-2
COc1ccc(C2=Nn3c(nnc3-c3ccccc3F)SC2)cc1OCC1CC1	0	-21	4	52*	x	23
Cc1ccccc1CS(=O)(=O)c1nnc([C@H](Cc2ccccc2)NC(=O)OC(C)(C)C)o1	34	51*	2	23	0	1
COc1cc(NC(=O)c2cccc3c2C(=O)N(C2CCCCC2)C3)cc(OC)c1OC	-10	-29	2	53*	9	20
C/C(=C\c1ccc(C)o1)C(=O)c1c(C)cc(C)[nH]c1=O	1	0	5	1	20*	5
CCCCc1c(-c2ccccc2OC)ncn1Cc1ccccc1	x	x	4	18	x	x
C=CC[C@@H](CC(=O)N(CCO)Cc1ccccc1)C(=O)N[C@@H](COC(=O)[C@H](CC=C)CC(=O)OC(C)(C)C)Cc1c[nH]c2ccccc12	-10	-18	9	25	x	8
CCOc1ccc(S(=O)(=O)N(CC)CC(=O)N2CCCC2)cc1	-4	10	2	-17	-6	3
C=CCOC(=O)C1=C[C@@H](c2ccc(C(F)(F)F)cc2)C[C@@H](OCc2ccc(CO)cc2)O1	-10	-1	3	2	x	32
Cc1ccccc1OCCSc1nnc(-c2ccncc2)n1C	-14	-6	3	-5	4	10
O=C(COC(=O)c1cc(S(=O)(=O)Nc2ccccc2Cl)ccc1O)Nc1ccc(F)c(F)c1F	16	-6	5	10	x	34*
O=c1c2ccccc2oc2ccc(NCCCN3CCOCC3)cc12	-16	-11	3	-2	3	23
COc1ccc(CCNC(=O)COC(=O)/C=C/c2ccc3c(c2)OCO3)cc1	-21	32*	8	7	x	20
CN(C)c1nc(N)nc(CSc2ncc(Cl)cc2Cl)n1	6	-23	1	11	-10	38*
COc1ccc(Cl)cc1C(=O)N/N=C/c1ccc(N2CCOCC2)cc1	-7	0	7	10	-24	32
COC(=O)c1ccc(C(=O)OC)c(NC(=O)CN2CCN(c3ccccc3OC)CC2)c1	5	-12	8	52*	-8	1
C=CCC[C@@H](Cc1ccc(F)cc1)C(=O)OC[C@@H](NC(=O)[C@H](CC=C)CC(=O)N(CCO)Cc1ccccc1)c1ccccc1	49	-2	4	61*	x	34
Cc1cc(C)nc(SCC(=O)NN=Cc2ccc(C)o2)n1	-17	-9	0	5	x	14
COc1ccc(-c2csc3nc(C)nc(N4CCCCC4)c23)cc1OC	-21	-14	1	5	-3	16
O=C(CSc1ccc2ccccc2n1)NCc1ccc2c(c1)OCO2	-6	-27	2	-2	-21	54*
CC(C)(C)c1ccc(OCCn2nc(C(=O)O)c3ccccc3c2=O)cc1	46*	29*	6	49*	-23	21
O=C(Nc1cccc(S(=O)(=O)N2CCCCC2)c1)c1ccc(S(=O)(=O)C(F)F)cc1	-15	4	11	53*	-5	19
COc1ccc(-n2nc(C(=O)NCC(=O)N3CCCCCC3)c3ccccc3c2=O)c(OC)c1	-22	-14	0	-8	-15	45
COc1ccc(C(=O)C/C(=C\C(=O)c2ccc(C)cc2)c2ccccc2)cc1	-1	16	0	4	6	10
